In ChEMBL document CHEMBL4007396, “New diphenylmethane derivatives as peroxisome proliferator-activated receptor alpha/gamma dual agonists endowed with anti-proliferative effects and mitochondrial activity” (Eur J Med Chem, 2017) one finds Activity and viability data, which are given here for two compounds.

The test system of series [1] is HT-29. Briefly: Growth inhibition of human HT-29 cells assessed as cell vitality at 5 uM up to 72 hrs by hemocytometry relative to control. Type of series: functional. More on the design: scale not given: the % may be the effect or the level left. Summed up:
(§1)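 Exponentially growing HT-29 colon adenocarcinoma cells (D-MEM, 10% FBS, 37 °C, 5% CO2) exposed to vehicle (DMSO, final <0.1%) or 1, 5 and 10 μM compound in 10% FBS medium for 24, 48 and 72 hs; cells washed, trypsinized and counted by Bürker hemocytometer, three counts per well. Viability relative to vehicle; mean ± SD of three independent experiments in duplicate.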

A short description of series [2]: Growth inhibition of HEK293T cells assessed as cell vitality at 10 uM after 48 hrs by hemocytometry relative to control. It is filed as cell-based, HEK-293T. The note with it: human, read-out: Activity. Summed up: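 HEK293T grown in DMEM with 10% FBS, penicillin-streptomycin and L-glutamine, exposed 48 h to 10 μM compound (DMSO under 0.1% final) alongside HT-29. Cells trypsinized and counted on a Bürker hemocytometer, three counts per well; viability relative to vehicle-treated cells; three independent experiments in duplicate, mean ± SD.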

Series [3] has as its system HT-29. Briefly: Growth inhibition of human HT-29 cells assessed as cell vitality at 10 uM after 48 hrs by hemocytometry relative to control. It is filed as functional. More on the design: scale not given: the % may be the effect or the level left. The gist of the method: as §1
In series [4] the test system is HT-29. Briefly: Growth inhibition of human HT-29 cells assessed as cell vitality at 5 to 10 uM up to 72 hrs by hemocytometry relative to control. Type of series: functional. The arrangement: scale not given: the % may be the effect or the level left. The gist of the method:
as §1

For `C[C@H](Oc1ccc(Cc2ccc(OCc3coc(-c4ccccc4)n3)cc2)cc1)C(=O)O`, the figures for the Activity in the series with HT-29 [1] and with HT-29 [3] were 45% and 40%, respectively. The viability at 48 h, 10 µM in series [2] is 75%.
Consider `C[C@@H](Oc1ccc(Cc2ccc(OCc3coc(-c4ccccc4)n3)cc2)cc1)C(=O)O`, for which the Activity in the series on HT-29 [4] is 40 - 60%.
